The nature of test [1]: Her2 expression decrease, cell viability multiplex – SKBR3 breast tumor cells, AlphaScreen, ATP viability, primary screen (AID 461;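 active means Her2 level under about 52% in both replicate screens, with viability over 70% of control, limit read from the data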;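 on Her2 level: lower value means less Her2 protein in the cells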;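 on viability: percent of carrier control wells set as 100% viability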). The conditions noted are these: SKBR3 Her2 protein level, 18-24 h, measured here: SKBR3 viability, ATP luminescence, at 10 µM. For orientation: In Alpha technology, singlet oxygen from a donor bead excites a nearby acceptor bead.
For test [2], the target named is Receptor tyrosine-protein kinase erbB-2 (Homo sapiens) (UniProt P04626). The description is as above. The conditions noted are these: 18-24 h, at 10 µM, stronger effect = lower value.
The nature of test [3]: reduced viability of SK-BR-3 breast cancer cells – cell-based, 24 h, human, pilot screen (AID 572;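 active means viability at or below 10% of carrier control in both of two separate runs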;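 further: compound exposure lasted between 18 and 24 h rather than exactly 24 h; 100% = carrier-treated control wells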). Conditions: SK-BR-3 viability, CellTiter-Glo luminescence, at 10 µM, stronger effect = lower value.
The nature of test [4]: HUVEC growth inhibition – cell-based, human, primary screen (AID 575;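 active means viability at or below 30% in both replicate assays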;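 further: 100% = median of untreated cell wells with 0.1% DMSO on each plate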). The conditions noted are these: HUVEC proliferation, CellTiter-Glo luminescence, 72 h; at 10 µM; stronger effect = lower value. Put shortly:
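System – primary HUVEC, no more than 12 passages · Medium – Low-serum (2% FBS) EBM, supplemented · Times – 72 h exposure, 37 °C, 5% CO2, 30 min RT equilibration · Measured by – luminescent ATP assay · Read-out – % viability relative to median vehicle-well signal on each plate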
A general note: Cellular ATP, detected with luciferase, serves as a proxy for viable cell number.

Test [5] can be described thus: H69AR cell proliferation blockers – human, duplicate replicates, primary screen (AID 580;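 active means viability at or under a set limit in both replicates, limit being median viability minus 3 SD, cut at about 48% in these data, passing the limit was not always enough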;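 further: 100% = mean luminescence of untreated wells and 0% = no signal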). The conditions noted are these: H69AR lung tumor cells viability, ATP luminescence, 72 h; at 10 µM; stronger effect = lower value.
Test [6] is described as follows: MRP1 drug-resistance reversers in H69AR cells – cell-based, doxorubicin co-treatment, pilot screen (AID 601;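 active means viability loss from added drug above about 55%, and viability with drug at most 40%, in both replicates, limit read from the data, passing the limit was not always enough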). Conditions: CellTiter-Glo, 72 h, at 10 µM; for differential viability (reversal): stronger effect = higher value.
Test [7] is described as follows: yeast transport mutant growth inhibition pilot in 384-well plates, post-Golgi transport modulator project (AID 636; in the data active means inhibition above about 31%). The conditions noted are these: absorbance 615 nm, about 18 h, stronger effect = higher value.
Test [8] is described as follows: growth suppression of yeast trafficking mutant, preliminary HTS, modulators of trafficking downstream of Golgi apparatus project, 1536-format plate, OD 615 nm (AID 637). Conditions: yeast transport mutant growth, absorbance 615 nm, 18 h; stronger effect = higher value.
The mark [9] stands for this setting: H69AR cells + 2 uM doxorubicin, measured here: viability with 2 uM doxorubicin, stronger effect = lower value.
The mark [10] stands for this setting: H69AR cells, compound alone cytotoxicity.

In general, viability refers to a read-out of living cells in per cent, often relative to untreated cells. What is called inhibition is the drop in the measured response relative to a control, in per cent.

Active and inactive are the calls of the source. Unless noted, no stated cut-off is given here; in the data, active means inhibition above about 30%; inactive means the rest.

Sequence of Receptor tyrosine-protein kinase erbB-2 (Homo sapiens) (P04626 whole entry, looked up): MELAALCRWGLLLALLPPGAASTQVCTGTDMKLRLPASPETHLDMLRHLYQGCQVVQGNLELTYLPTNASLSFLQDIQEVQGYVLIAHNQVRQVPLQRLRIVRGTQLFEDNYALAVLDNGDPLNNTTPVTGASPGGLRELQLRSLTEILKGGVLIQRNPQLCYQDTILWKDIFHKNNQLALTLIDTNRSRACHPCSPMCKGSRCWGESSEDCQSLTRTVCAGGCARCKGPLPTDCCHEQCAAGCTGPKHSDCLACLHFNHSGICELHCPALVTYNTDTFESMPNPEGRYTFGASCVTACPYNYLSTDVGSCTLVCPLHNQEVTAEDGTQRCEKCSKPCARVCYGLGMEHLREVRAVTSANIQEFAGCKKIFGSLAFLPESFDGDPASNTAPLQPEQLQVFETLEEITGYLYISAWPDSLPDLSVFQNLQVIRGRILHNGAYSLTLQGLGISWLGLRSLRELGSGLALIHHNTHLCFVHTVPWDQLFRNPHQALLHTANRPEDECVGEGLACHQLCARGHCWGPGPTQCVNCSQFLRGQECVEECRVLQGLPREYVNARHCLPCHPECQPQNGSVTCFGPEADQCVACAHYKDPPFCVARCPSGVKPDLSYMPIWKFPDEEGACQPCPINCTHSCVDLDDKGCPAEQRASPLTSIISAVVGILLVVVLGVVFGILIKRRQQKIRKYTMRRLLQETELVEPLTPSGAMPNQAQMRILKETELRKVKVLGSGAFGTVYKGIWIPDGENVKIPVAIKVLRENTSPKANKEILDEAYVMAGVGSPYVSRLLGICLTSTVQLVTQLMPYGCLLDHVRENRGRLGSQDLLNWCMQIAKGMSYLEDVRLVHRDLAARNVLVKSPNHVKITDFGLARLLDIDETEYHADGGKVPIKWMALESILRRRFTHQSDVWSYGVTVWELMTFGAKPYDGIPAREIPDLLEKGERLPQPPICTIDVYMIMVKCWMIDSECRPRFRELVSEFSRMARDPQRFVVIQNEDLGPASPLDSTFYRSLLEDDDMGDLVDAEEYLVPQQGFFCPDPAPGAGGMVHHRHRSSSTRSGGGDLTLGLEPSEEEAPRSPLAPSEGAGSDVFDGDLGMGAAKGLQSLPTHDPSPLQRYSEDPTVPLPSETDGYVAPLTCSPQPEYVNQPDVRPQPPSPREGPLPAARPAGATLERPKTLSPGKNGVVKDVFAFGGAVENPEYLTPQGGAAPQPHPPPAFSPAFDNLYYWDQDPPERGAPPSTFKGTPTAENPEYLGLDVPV

Regarding `O=C(Cn1cnc2c(nnn2-c2ccc(F)cc2)c1=O)N1CCCc2ccccc21`, the viability in test [1] was 101%; in test [3], 101% (inactive); in test [4], 90.5% (inactive); in test [5] it was 103% (inactive); in test [6] (setting [9]), 86.6%; in test [6] (setting [10]), 103%. Moreover, in test [2], the Her2 level was 117% (inactive). In addition, the differential viability (reversal) in test [6] (H69AR cells + 2 uM doxorubicin) was 16.3% (inactive). The inhibition in test [7] was -9.59% (inactive); in test [8], -2.7% (inactive).
Consider `O=C(NC(C(=O)c1ccccc1)n1ccc(=O)[nH]c1=O)c1ccccc1` (stereo not given), for which the viability in test [1] was 98.5%; in test [3], 98.5% (inactive); in test [4], 98.8% (inactive); in test [5] it was 91.2% (inactive); in test [6] (setting [9]), 84.4%; in test [6] (setting [10]) it was 91.2%. Further, the Her2 level in test [2] is 99% (inactive). Besides, the differential viability (reversal) in test [6] (H69AR cells + 2 uM doxorubicin) is 6.79% (inactive). For the same molecule, the inhibition was -0.93% (inactive) in test [7] and 23.1% (inactive) in test [8].
Consider `Cc1csc2ncc(C(=O)N3CCc4ccccc43)c(=O)n12`, for which the viability in test [1] was 95.5%; in test [3], 95.5% (inactive); in test [4] it was 86% (inactive); in test [5], 89% (inactive); in test [6] (setting [9]), 92.5%; in test [6] (setting [10]) it was 89%. Moreover, in test [2], the Her2 level was 109% (inactive). Besides, in test [6] (H69AR cells + 2 uM doxorubicin), the differential viability (reversal) is -3.54% (inactive). The results for the inhibition in test [7] and in test [8] were -7.2% (inactive) and 4% (inactive), respectively.
Take `O=C(Nc1ccc(N2CCCCC2)cc1)c1ccc(F)cc1`: the viability in test [1] is 84%; in test [3] it was 84% (inactive); in test [4] it was 80% (inactive); in test [5], 83.1% (inactive); in test [6] (setting [9]), 78.8%; in test [6] (setting [10]) it was 83.1%. The Her2 level in test [2] was 106% (inactive). In test [6] (H69AR cells + 2 uM doxorubicin), the differential viability (reversal) was 4.35% (inactive). The results for the inhibition in test [7] and in test [8] were 1.79% (inactive) and -0.5% (inactive), respectively.
As to `Cc1cc(Cl)ccc1OCCCC(=O)NO`, the viability in test [1] is 80.5%; in test [3] it was 80.5% (inactive); in test [4] it was 71.3% (inactive); in test [5], 2.07% (active); in test [6] (setting [9]), 22.7%; in test [6] (setting [10]) it was 2.07%. The Her2 level in test [2] was 76% (inactive). Moreover, the differential viability (reversal) in test [6] (H69AR cells + 2 uM doxorubicin) was -20.7% (inactive). Further, the inhibition in test [7] is 2.18% (inactive); in test [8] it was 3.83% (inactive).
Take `Cc1ccc(-n2nnnc2SCC(=O)c2cc(C)n(-c3cc(C)on3)c2C)cc1`: the viability is 91% in test [1]; 91% (inactive) in test [3]; 88.5% (inactive) in test [4]; 65.4% (inactive) in test [5]; 93.6% in test [6] (setting [9]); 65.4% in test [6] (setting [10]). Also, the Her2 level in test [2] is 83% (inactive). Moreover, the differential viability (reversal) in test [6] (H69AR cells + 2 uM doxorubicin) was -28.2% (inactive). Besides, the results for the inhibition in test [7] and in test [8] were -2.86% (inactive) and 1.11% (inactive), respectively.
Take `CCN(CC)CCN1C(=O)C(O)=C(C(=O)c2cccs2)C1c1ccccn1` (stereo not given): the viability in test [1] was 86%; in test [3], 86% (inactive); in test [4], 100% (inactive); in test [5] it was 98% (inactive); in test [6] (setting [9]) it was 79.5%; in test [6] (setting [10]), 98%. Also, in test [2], the Her2 level is 82% (inactive). In addition, the differential viability (reversal) in test [6] (H69AR cells + 2 uM doxorubicin) was 18.6% (inactive). The inhibition in test [7] was -4.86% (inactive); in test [8], -1.59% (inactive).
`CC(C)[C@H](NC(=O)OC(C)(C)C)c1nnc(SCC(=O)Nc2ccc(Br)cc2)o1`: the viability was 96.5% in test [1]; 96.5% (inactive) in test [3]; 87.5% (inactive) in test [4]; 93.9% (inactive) in test [5]; 88.1% in test [6] (setting [9]); 93.9% in test [6] (setting [10]). Also, the Her2 level in test [2] is 108% (inactive). In addition, the differential viability (reversal) in test [6] (H69AR cells + 2 uM doxorubicin) was 5.79% (inactive). Also, the inhibition in test [7] was -1.17% (inactive); in test [8], -14% (inactive).
Take `O=S(=O)(Nc1ccn(-c2ccccc2)n1)c1ccc(Br)cc1`: the viability in test [1] is 89%; in test [3], 89% (inactive); in test [4], 85.7% (inactive); in test [5], 87.5% (inactive); in test [6] (setting [9]) it was 93.7%; in test [6] (setting [10]), 87.5%. Also, the Her2 level in test [2] was 86.5% (inactive). For the same molecule, the differential viability (reversal) in test [6] (H69AR cells + 2 uM doxorubicin) was -6.15% (inactive). Besides, the inhibition in test [7] was -3.77% (inactive); in test [8], 0.16% (inactive).
Regarding `C[C@H](NC(=O)Nc1cccc(C(F)(F)F)c1)C(=O)O`, the viability is 108% in test [1]; 108% (inactive) in test [3]; 94.3% (inactive) in test [4]; 93.2% (inactive) in test [5]; 87.9% in test [6] (setting [9]); 93.2% in test [6] (setting [10]). Further, the Her2 level in test [2] is 108% (inactive). Moreover, in test [6] (H69AR cells + 2 uM doxorubicin), the differential viability (reversal) was 5.33% (inactive). For the same molecule, the inhibition was -3.07% (inactive) in test [7] and 1.61% (inactive) in test [8].
On to `Cc1cc(C)n(-c2nnc(C)n2/N=C/c2ccco2)n1`, for which the viability is 108% in test [1]; 108% (inactive) in test [3]; 93.1% (inactive) in test [4]; 96.1% (inactive) in test [5]; 91% in test [6] (setting [9]); 96.1% in test [6] (setting [10]). In addition, the Her2 level in test [2] is 91% (inactive). Also, in test [6] (H69AR cells + 2 uM doxorubicin), the differential viability (reversal) was 5.14% (inactive). The figures for the inhibition in test [7] and in test [8] were -6.27% (inactive) and -2.3% (inactive), respectively.
Take `CCOC(=O)CSc1nc2cc(C(=O)NCc3ccco3)ccc2c(=O)n1C1CCCCC1`: the viability in test [1] was 112%; in test [3], 112% (inactive); in test [4] it was 91.7% (inactive); in test [5], 89.8% (inactive); in test [6] (setting [9]) it was 87.3%; in test [6] (setting [10]) it was 89.8%. In addition, the Her2 level in test [2] is 83.5% (inactive). The differential viability (reversal) in test [6] (H69AR cells + 2 uM doxorubicin) was 2.55% (inactive). In addition, the inhibition in test [7] is -4.53% (inactive); in test [8] it was 0.33% (inactive).
For the molecule `Nc1sccc1C(=O)c1ccccc1`, the viability was 85.5% in test [1]; 85.5% (inactive) in test [3]; 82.6% (inactive) in test [4]; 88.5% (inactive) in test [5]; 91.2% in test [6] (setting [9]); 88.5% in test [6] (setting [10]). Further, the Her2 level in test [2] was 118% (inactive). In addition, the differential viability (reversal) in test [6] (H69AR cells + 2 uM doxorubicin) was -2.76% (inactive). Further, the results for the inhibition in test [7] and in test [8] were -1.87% (inactive) and -0.16% (inactive), respectively.
As for `COc1ccc(-c2cc(C(=O)NCc3ccc(Cl)cc3)no2)cc1OC`, the viability in test [1] was 92.5%; in test [3], 92.5% (inactive); in test [4], 83% (inactive); in test [5] it was 100% (inactive); in test [6] (setting [9]) it was 99.5%; in test [6] (setting [10]) it was 100%. For the same molecule, the Her2 level in test [2] is 88.5% (inactive). The differential viability (reversal) in test [6] (H69AR cells + 2 uM doxorubicin) was 0.66% (inactive). Further, the inhibition in test [7] is -6.35% (inactive); in test [8], -0.33% (inactive).

The values above are taken from PubChem BioAssay.
